From ChEMBL document CHEMBL1133176, “3-Aryl-[1,2,4]triazino[4,3-a]benzimidazol-4(10H)-ones: tricyclic heteroaromatic derivatives as a new class of benzodiazepine receptor ligands” (J Med Chem, 2000) come the findings set out here.

Experiment [1] deals with T1, GABA-A receptor; anion channel (Bos taurus) (UniProt P10063+P08220+P20237+P08219+P10064+P22300). Nature of the experiment: Inhibition of […] [3H]- Ro.15-1788 binding to benzodiazepine receptors in bovine brain membrane. It counts as cell membranes.
For experiment [2], the system named is Mus musculus. Nature of the experiment: Proconvulsant action measured as the dose required to induce convulsions in 50% of mice that had been previously given a subconvulsant dose of PTZ (40 mg/kg, sc); No effect at a highest dose of 100 mg/kg. It counts as functional, organism-based. Also noted: dose 100 mg/kg.
The test system of experiment [3] is Mus musculus. Nature of the experiment: Antagonism of Diazepam (2.5 mg/kg, ip) anticonvulsant effect in mice treated with PTZ (80 mg/kg, sc). It counts as functional. In outline:
(§1)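 Mice; anticonvulsant value is the dose protecting 50% of animals from convulsions caused by PTZ 80 mg/kg sc; diazepam antagonism measured as dose reversing the anticonvulsant effect of diazepam 2.5 mg/kg ip in mice given PTZ 80 mg/kg sc. Top test dose 250 mg/kg; means of at least three determinations (≤20% between-experiment difference).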

The test system of experiment [4] is Mus musculus. Nature of the experiment: Dose required to antagonise the convulsant action of PTZ (80 mg/kg, sc) in 50% mice; No effect at a highest dose of 100 mg/kg. Also noted: dose 100 mg/kg. The experiment is classed as functional, organism-based.
In experiment [5] the target is T1, GABA-A receptor; anion channel (Bos taurus). Nature of the experiment: (§2) Inhibition of [35S]-TBPS binding to GABA-A central Benzodiazepine Receptor of bovine cerebral cortex membranes. It counts as tissue-based. Also noted: concentration or dose not given beside the values. Particulars: concentration not given here. The method, boiled down: (§3)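 [35S]TBPS binding run in the presence of GABA with compounds at 0.5 μM, on bovine brain membranes washed in Tris-citrate pH 7.4. […] Mean ± SE of three separate experiments.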

Experiment [6] shares this target. Nature of the experiment: Relative binding to GABA-A receptor in the presence and absence of GABA (GABA shift), Ki(-GABA)/Ki(+GABA). The experiment is classed as protein-complex assay. The method, boiled down: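 Bovine brain membranes, frozen-thawed and washed in 50 mM Tris-citrate pH 7.4, used for displacement of radiolabeled antagonist [3H]Ro 15-1788. Ki reported as mean ± SEM of three determinations. GABA ratio taken as Ki without GABA divided by Ki with GABA.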

The target in experiment [7] is GABA-A receptor; anion channel. Nature of the experiment: Displacement of [3H]- Ro.15-1788 from GABA-A central Benzodiazepine receptor (BzR) of Bovine cerebral cortex membrane. The experiment is classed as tissue-based, Bos taurus.
In experiment [8] the test system is Mus musculus. Nature of the experiment: Dose required by the compound in vivo to antagonise the convulsant action of PTZ (80 mg/kg, sc) in 50 % mice. The experiment is classed as functional. The method, boiled down: as §1
The subject of experiment [9] is Mus musculus. Nature of the experiment: Proconvulsant action measured as the dose required to induce convulsions in 50% of mice that had been previously given a subconvulsant dose of PTZ (40 mg/kg, sc); No effect at a highest dose of 250 mg/kg. The experiment is classed as functional, organism-based. Also noted: dose 250 mg/kg. The method, boiled down: (§4)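 Mice pretreated with a subconvulsant PTZ dose of 40 mg/kg sc. The dose inducing convulsions in 50% of animals was determined, with compounds tested up to 250 mg/kg. Values are means of at least three determinations, with ≤20% variation between experiments.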

Experiment [10] concerns Mus musculus. Nature of the experiment: Antagonism of Diazepam (2.5 mg/kg, ip) anticonvulsant effect in mice treated with PTZ (80 mg/kg, sc), No effect to 250 mg/kg dose. The experiment is classed as functional, organism-based. Also noted: dose 250 mg/kg. The method, boiled down: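 Mice received diazepam 2.5 mg/kg ip plus convulsant PTZ 80 mg/kg sc. The dose of test compound that antagonizes the anticonvulsant effect of diazepam was determined, with a highest dose of 250 mg/kg. Values are means of at least three determinations.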

Experiment [11] concerns Mus musculus. Nature of the experiment: Dose required to antagonise the convulsant action of PTZ (80 mg/kg, sc) in 50% mice; No effect at a highest dose of 250 mg/kg. Details: dose 250 mg/kg. The experiment is classed as functional, organism-based.
The target of experiment [12] is T1, GABA-A receptor; anion channel (Bos taurus). Described as §2. It counts as tissue-based. Particulars: concentration not given here. In outline: as §3
Experiment [13] relates to Mus musculus. Nature of the experiment: Dose required to antagonise the convulsant action of PTZ (80 mg/kg, sc) in 50% mice; No effect at a highest dose of 30 mg/kg. The experiment is classed as functional, organism-based. Details: dose 30 mg/kg.
Experiment [14] relates to Mus musculus. Nature of the experiment: Proconvulsant action measured as the dose required to induce convulsions in 50% of mice that had been previously given a subconvulsant dose of PTZ (40 mg/kg, sc). It counts as functional. In outline: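 Proconvulsant test in mice pretreated with subconvulsant PTZ 40 mg/kg sc; value is the dose inducing convulsions in 50% of animals. Highest test dose 250 mg/kg; means of at least three determinations, ≤20% difference between experiments.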

Experiment [15] deals with Mus musculus. Nature of the experiment: Proconvulsant action measured as the dose required to induce convulsions in 50% of mice that had been previously given a subconvulsant dose of PTZ (40 mg/kg, sc); No effect at a hieghst dose of 250 mg/kg. It counts as functional, organism-based. Details: dose 250 mg/kg. The method, boiled down:
as §4

The inhibition is the share of the control response that was lost under treatment. A word on the Ki: it is a measure of affinity in units of concentration, obtained from inhibition or displacement. By ED50 is commonly meant the dose that gives a 50% effect, or the effect in half of the subjects.

Calls of active or inactive are those of the source. No cut-off for these calls is given here.

For `Oc1c(-c2ccc(Cl)cc2)nnc2nc3ccccc3n12`, the inhibition in experiment [1] was found to be 34%.
On the same count and under the same terms, with `Oc1cnnc2nc3ccccc3n12` the figure was 11%.
Turning to `CCOC(=O)c1ncn2c1CN(C)C(=O)c1cc(F)ccc1-2` [FLUMAZENIL], the NE result in experiment [2] and in experiment [4] was “inactive” in each case. The Diazepam antagonism in [3] is given as 0.3. In experiment [5], this molecule displayed an inhibition of 15%. For the same molecule, the GABA ratio in experiment [6] was determined as 0.9. This molecule displayed a Ki in [7] of 0.09 nM.
In turn, `Cc1nnc2nc3ccccc3n2c1O` returned an inhibition in experiment [1] of 26%.
Regarding `Cn1c2ccccc2n2c(=O)c(-c3ccccc3)nnc12`, in experiment [8], the median effective dose (ED50) worked out at 60 mg/kg. Besides, the figures for the inhibition in experiment [5] and in [1] were 66% and 92%, respectively. The GABA ratio in [6] amounted to 1.7. The NE result in experiment [9] and in [10] was “inactive” each time. In experiment [7], this molecule gave an inhibition constant Ki of 860 nM.
For `Oc1c(-c2ccsc2)nnc2nc3ccccc3n12`, the GABA ratio in [6] came to 1.2. Also, the inhibition in [1] is 85%. In addition, the affinity in [7], expressed as Ki, was 107 nM.
Turning to `Oc1c(-c2ccco2)nnc2nc3ccccc3n12`, the inhibition in [5] is 25%; in [1] it was 93%. In addition, the GABA ratio in experiment [6] is 0.98. Besides, affinity in [7] was put at a Ki of 56 nM.
In the case of `Oc1c(-c2ccccc2)nnc2nc3ccccc3n12`, the NE entry in experiment [11], in experiment [9] and in [10] was “inactive” throughout. For the same molecule, the inhibition in experiment [5] was 35%; in [1], 97%. Also, in [6], the GABA ratio worked out at 1.2. The molecule also had a Ki in experiment [7] of 53 nM.
Regarding `Oc1c(-c2cccs2)nnc2nc3ccccc3n12`, the NE result in experiment [11], in experiment [9] and in experiment [10] was “inactive” throughout. Moreover, the inhibition in experiment [12] stood at 28%; in [1] it was 99%. Also, the GABA ratio in [6] turned out to be 0.97. In experiment [7], this molecule came in with a Ki of 13 nM.
The molecule `COc1ccc(-c2nnc3nc4ccccc4n3c2O)cc1OC` gave an inhibition in experiment [1] of 17%.
The same measure, in the same setting: the value for `Cn1c2ccccc2n2c(=O)c(-c3cccs3)nnc12` was 63%; that for `COc1ccc(-c2nnc3n(C)c4ccccc4n3c2=O)cc1` was 53%.
For the molecule `O=C1CN=C(c2ccccc2Cl)c2cc([N+](=O)[O-])ccc2N1`, the inhibition in [5] came out at 100%.
For the molecule `Cn1c2ccccc2n2c(=O)c(-c3ccco3)nnc12`, the inhibition in experiment [1] worked out at 68%.
In experiment [8], `CN1C(=O)CN=C(c2ccccc2)c2cc(Cl)ccc21` [DIAZEPAM] displayed an ED50 of 0.4 mg/kg.
In the case of `Cn1c2ccccc2n2c(=O)c(-c3ccc(Cl)cc3)nnc12`, in [1], the inhibition is 30%.
Regarding `COC(=O)c1cc2c(cn1)[nH]c1ccccc12` [BETA-CCM], in experiment [13], the NE entry was “inactive”. This molecule had a Diazepam antagonism in experiment [3] of 0.02. In [14], this molecule displayed a Proconvulsant action of 19.4.
Turning to `COc1ccc(-c2nnc3nc4ccccc4n3c2O)cc1`, the NE entry in [11], in [15] and in experiment [10] was “inactive” throughout. Besides, the inhibition in [5] was 5%; in experiment [1], 89%. In experiment [6], the GABA ratio was found to be 1.25. The Ki in [7] came out at 44 nM.
Molecule `Cc1ccc(-c2nnc3nc4ccccc4n3c2O)cc1` displayed an inhibition in [1] of 56%.
With `Oc1ccc(-c2nnc3nc4ccccc4n3c2O)cc1`, the inhibition was 15% in [5] and 99% in experiment [1]. Moreover, in [6], the GABA ratio was found to be 0.87. In experiment [7], this molecule showed a Ki of 74 nM.
With `Oc1ccc(-c2nnc3nc4ccccc4n3c2O)cc1O`, the GABA ratio in [6] stood at 1.2. The same molecule came in with an inhibition in experiment [1] of 99%. Besides, the affinity in experiment [7], expressed as Ki, was 170 nM.
Taken in the same sequence, the figures for `Cc1ccc(-c2nnc3nc4ccccc4n3c2O)s1` were 0.96, 83% and 115 nM.
